# Measured values as given in ChEMBL document CHEMBL1123309, “Esters and lactones of phenolic amino carboxylic acids: prodrugs for iron chelation” (J Med Chem, 1986).
# How the values were obtained:
# Mus musculus [1] = experiment: BDF1 male mice were administered with the compound and number of survivors was determined at a dose 100 mg/kg intraperitoneal out of 10 tested; type: functional
# Method in brief: (§1)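 Male BDF1 mice were iron-loaded by transfusion of canine red cells. The cells were heparinised, washed twice in isotonic saline and heated at 50 °C for 30 min. Dosing started two days after the last transfusion, once daily for 7 consecutive days. Compounds were given in distilled water or as a fine aqueous suspension with Polysorbate 80 (2% final). Toxic signs were recorded daily and survivors counted per group.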
# Rattus norvegicus [2] = experiment: Percent change in iron levels was determined in feces using iron overload rat model where the route of administration is Intraperitoneal; type: functional
# Rattus norvegicus [3] = experiment: Percent change in iron levels was determined in urine using iron overload rat model where the route of administration is Peroral; type: functional
# Mus musculus [4] = experiment: BDF1 male mice were administered with 150 mg/kg po and percent change in iron levels was determined in Feces; type: functional
# Method in brief: (§2)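 Male BDF1 mice made iron-overloaded by transfusion of washed, heat-treated (50 °C, 30 min) canine red cells. Dosing began 2 days after the last transfusion, once daily for 7 days, in distilled water or 2% Polysorbate 80 suspension. Daily group urine was collected. Pooled feces were digested in 1 N HCl (90 °C, 30 min). Liver and spleen were homogenized in saline. Iron was measured by atomic absorption and expressed as % change vs transfused controls.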
# Mus musculus [5] = experiment: BDF1 male mice were administered with 100 mg/kg po and percent change in iron levels was determined in Spleen; type: functional; method in brief: as §2
# Mus musculus [6] = experiment: BDF1 male mice were administered with 100 mg/kg ip and percent change in iron levels was determined in Feces; type: functional; conditions: route intraperitoneal; method in brief: as §2
# Mus musculus [7] = experiment: BDF1 male mice were administered with 150 mg/kg po and percent change in iron levels was determined in Liver; type: functional; method in brief: as §2
# Mus musculus [8] = experiment: BDF1 male mice were administered with the compound and number of survivors was determined at a dose 150 mg/kg peroral out of 10 tested; type: functional; conditions: route oral; method in brief: as §1
# Mus musculus [9] = experiment: BDF1 male mice were administered with 100 mg/kg po and percent change in iron levels was determined in Liver; type: functional; method in brief: as §2
# Mus musculus [10] = experiment: BDF1 male mice were administered with 150 mg/kg po and percent change in iron levels was determined in Urine; type: functional; method in brief: as §2
# Rattus norvegicus [11] = experiment: Percent change in iron levels was determined in feces using iron overload rat model where the route of administration is Peroral; type: functional
# Mus musculus [12] = experiment: BDF1 male mice were administered with 100 mg/kg ip and percent change in iron levels was determined in Liver; type: functional; conditions: route intraperitoneal; method in brief: as §2
# Mus musculus [13] = experiment: BDF1 male mice were administered with the compound and number of survivors was determined at a dose 100 mg/kg peroral out of 10 tested; type: functional; conditions: route oral; method in brief: as §1
# Mus musculus [14] = experiment: BDF1 male mice were administered with 100 mg/kg po and percent change in iron levels was determined in Urine; type: functional; method in brief: as §2
# Mus musculus [15] = experiment: BDF1 male mice were administered with 150 mg/kg po and percent change in iron levels was determined in Spleen; type: functional; method in brief: as §2
# Mus musculus [16] = experiment: BDF1 male mice were administered with 100 mg/kg ip and percent change in iron levels was determined in Urine; type: functional; conditions: route intraperitoneal; method in brief: as §2
# Mus musculus [17] = experiment: BDF1 male mice were administered with 100 mg/kg po and percent change in iron levels was determined in Feces; type: functional; method in brief: as §2
# Mus musculus [18] = experiment: BDF1 male mice were administered with 100 mg/kg ip and percent change in iron levels was determined in Spleen; type: functional; conditions: route intraperitoneal; method in brief: as §2
# Rattus norvegicus [19] = experiment: Percent change in iron levels was determined in urine using iron overload rat model where the route of administration is Intraperitoneal; type: functional
# [20] = Half life was determined titrimetrically at pH 7.5 in the presence of Fe(III)Half life was determined
# Mus musculus [21] = experiment: BDF1 male mice were administered with the compound orally and number of survivors was determined out of 10 tested at a dose 100 mg/kg peroral; type: functional; conditions: route oral; method in brief: as §1
# Mus musculus [22] = experiment: BDF1 male mice were administered with the compound orally and number of survivors at a dose 25 mg/kg peroral was determined out of 10 tested; type: functional; conditions: route oral; method in brief: as §1
# Mus musculus [23] = experiment: BDF1 male mice were administered with 25 mg/kg orally and percent change in iron levels was determined in Urine; type: functional; conditions: route oral
# Method in brief: (§3)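 Hypertransfused male BDF1 mice (canine red cells, washed and heated at 50 °C for 30 min) were dosed orally for 7 days with compound in distilled water or a fine suspension with Polysorbate 80 (2% final). Daily group urine and pooled feces (1 N HCl digest, 90 °C, 30 min, triplicate) were collected, and liver and spleen were homogenized. Iron was measured by atomic absorption and reported as % change vs transfused control.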
# Mus musculus [24] = experiment: BDF1 male mice were administered with 25 mg/kg orally and percent change in iron levels was determined in Feces; type: functional; conditions: route oral; method in brief: as §3
# [25] = Compound was evaluated for lethal dose after intraperitoneal administration using iron overload rat model; type: toxicity, organism-based; conditions: in vivo, ip
# Mus musculus [26] = experiment: BDF1 male mice were administered with 50 mg/kg orally and percent change in iron levels was determined in Spleen; type: functional; conditions: route oral; method in brief: as §3
# [27] = First order rate constant was determined titrimetrically at pH 7.5 in the presence of Cu(II)
# [28] = Half life was determined titrimetrically at pH 10.5 in the presence of Fe(III)Half life was determined (measured in water); type: ADME; conditions: pH 7.5, in the assay text read “pH 7.5” for “pH 10.5”
# Method in brief: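 Metal and chelator were each 5 × 10⁻⁴ M. Constant pH was held with 0.05 M NaOH. Hydrolysis rate came from base consumption, with first-order kinetics.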
# Mus musculus [29] = experiment: BDF1 male mice were administered with 50 mg/kg orally and percent change in iron levels was determined in Urine; type: functional; conditions: route oral; method in brief: as §3
# Mus musculus [30] = experiment: BDF1 male mice were administered with 25 mg/kg orally and percent change in iron levels was determined in Liver; type: functional; conditions: route oral; method in brief: as §3
# Mus musculus [31] = experiment: BDF1 male mice were administered with 100 mg/kg orally and percent change in iron levels was determined in Liver; type: functional; conditions: route oral; method in brief: as §2
# Mus musculus [32] = experiment: BDF1 male mice were administered with 25 mg/kg orally and percent change in iron levels was determined in Spleen; type: functional; conditions: route oral; method in brief: as §3
# Mus musculus [33] = experiment: BDF1 male mice were administered with 100 mg/kg orally and percent change in iron levels was determined in Spleen; type: functional; conditions: route oral; method in brief: as §2
# [34] = Half life was determined titrimetrically at pH 7.5 in the presence of Cu(II) Half life was determined
# [35] = First order rate constant was determined titrimetrically at pH 7.5 in the presence of Zn(II)
# [36] = Half life was determined titrimetrically at pH 10.5 in the absence of metal ironHalf life was determined Spectrophotometrically; type: ADME
# Mus musculus [37] = experiment: BDF1 male mice were administered with 200 mg/kg orally and percent change in iron levels was determined in Liver; type: functional; conditions: route oral; method in brief: as §2
# Mus musculus [38] = experiment: BDF1 male mice were administered with 50 mg/kg orally and percent change in iron levels was determined in Liver; type: functional; conditions: route oral; method in brief: as §3
# Mus musculus [39] = experiment: BDF1 male mice were administered with 50 mg/kg orally and percent change in iron levels was determined in Feces; type: functional; conditions: route oral; method in brief: as §3
# Mus musculus [40] = experiment: BDF1 male mice were administered with 100 mg/kg orally and percent change in iron levels was determined in Urine; type: functional; conditions: route oral; method in brief: as §2
# Mus musculus [41] = experiment: BDF1 male mice were administered with 200 mg/kg orally and percent change in iron levels was determined in Feces; type: functional; conditions: route oral; method in brief: as §2
# Mus musculus [42] = experiment: BDF1 male mice were administered with the compound orally and number of survivors was determined out of 10 tested at a dose 50 mg/kg peroral; type: functional; conditions: route oral; method in brief: as §1
# [43] = First order rate constant was determined titrimetrically at pH 7.5 in the presence of Co(II)
# Mus musculus [44] = experiment: BDF1 male mice were administered with 200 mg/kg orally and percent change in iron levels was determined in Urine; type: functional; conditions: route oral; method in brief: as §2
# [45] = Half life was determined titrimetrically at pH 7.5 in the presence of Co(II)Half life was determined (measured in water)
# Mus musculus [46] = experiment: BDF1 male mice were administered with 200 mg/kg orally and percent change in iron levels was determined in Spleen; type: functional; conditions: route oral; method in brief: as §2
# Mus musculus [47] = experiment: BDF1 male mice were administered with the compound orally and number of survivors was determined out of 10 tested at a dose 200 mg/kg peroral; type: functional; conditions: route oral; method in brief: as §1
# Mus musculus [48] = experiment: BDF1 male mice were administered with 100 mg/kg orally and percent change in iron levels was determined in Feces; type: functional; conditions: route oral; method in brief: as §2
# [49] = Half life was determined titrimetrically at pH 7.5 in the presence of Zn(II)Half life was determined (measured in water)
# [50] = First order rate constant was determined titrimetrically at pH 10.5 in the absence of metal iron; type: ADME
# Mus musculus [51] = experiment: BDF1 male mice were administered with 300 mg/kg intraperitoneally and number of survivors was determined out of 10 tested; type: functional; conditions: route intraperitoneal; method in brief: as §1
smiles,measurement,setting,value
CCCCCOC(=O)CN(CCN(CC(=O)OCCCCC)Cc1ccccc1O)Cc1ccccc1O,No. of survivors,Mus musculus [1],10
same,Iron change,Rattus norvegicus [2],114%
same,Iron change,Rattus norvegicus [3],390%
same,Iron change,Mus musculus [4],-69%
same,Iron change,Mus musculus [5],12%
same,Iron change,Mus musculus [6],24%
same,Iron change,Mus musculus [7],-60%
same,No. of survivors,Mus musculus [8],8
same,Iron change,Mus musculus [9],-12%
same,Iron change,Mus musculus [10],132%
same,Iron change,Rattus norvegicus [11],268%
same,Iron change,Mus musculus [12],-33%
same,No. of survivors,Mus musculus [13],10
same,Iron change,Mus musculus [14],43%
same,Iron change,Mus musculus [15],-11%
same,Iron change,Mus musculus [16],117%
same,Iron change,Mus musculus [17],-3%
same,Iron change,Mus musculus [18],-2%
same,Iron change,Rattus norvegicus [19],215%
COC(=O)CN(CCN(CC(=O)OC)Cc1ccccc1O)Cc1ccccc1O,half-life,[20],0.328 h
same,No. of survivors,Mus musculus [21],10
same,No. of survivors,Mus musculus [22],10
same,Iron change,Mus musculus [23],30%
same,Iron change,Mus musculus [24],-10%
same,LD50,[25],≥ 800 mg/kg
same,Iron change,Rattus norvegicus [2],390%
same,Iron change,Mus musculus [26],-12%
same,Iron change,Rattus norvegicus [3],588%
same,10E2 k1,[27],0.513 min⁻¹
same,half-life,[28],5.4 min
same,Iron change,Mus musculus [29],49%
same,Iron change,Mus musculus [30],-20%
same,Iron change,Rattus norvegicus [11],369%
same,Iron change,Mus musculus [31],-42%
same,Iron change,Mus musculus [32],-7%
same,Iron change,Mus musculus [33],-12%
same,half-life,[34],2.25 h
same,10E2 k1,[35],3.66 min⁻¹
same,half-life,[36],3.57 h
same,Iron change,Mus musculus [37],-53%
same,Iron change,Mus musculus [38],-27%
same,Iron change,Mus musculus [39],8%
same,Iron change,Mus musculus [40],34%
same,Iron change,Mus musculus [41],-71%
same,No. of survivors,Mus musculus [42],10
same,10E2 k1,[43],0.436 min⁻¹
same,Iron change,Mus musculus [44],127%
same,half-life,[45],2.72 h
same,Iron change,Mus musculus [46],-29%
same,Iron change,Rattus norvegicus [19],694%
same,No. of survivors,Mus musculus [47],10
same,Iron change,Mus musculus [48],-2%
same,half-life,[49],0.318 h
same,10E2 k1,[50],0.325 min⁻¹
COC(=O)C(NCCNC(C(=O)OC)c1ccccc1O)c1ccccc1O (stereo unspecified),LD50,[25],≥ 800 mg/kg
same,Iron change,Rattus norvegicus [2],104%
same,Iron change,Rattus norvegicus [3],115%
same,Iron change,Rattus norvegicus [11],89%
same,Iron change,Rattus norvegicus [19],188%
CCOC(=O)C(NCCNC(C(=O)OCC)c1ccccc1O)c1ccccc1O (stereo unspecified),LD50,[25],≥ 800 mg/kg
COC(=O)CN(Cc1ccccc1O)CC1CN(Cc2ccccc2O)CC(=O)O1 (stereo unspecified),No. of survivors,Mus musculus [51],10
